Source: ChEMBL document CHEMBL3808334, “Synthesis and in vitro evaluation of novel triazine analogues as anticancer agents and their interaction studies with bovine serum albumin” (Eur J Med Chem, 2016)

What was measured:
Format in all cases: functional
ACHN = assay: Growth inhibition of human ACHN cells assessed as cell growth at 10^-4 M incubated for 48 hrs by sulforhodamine B assay; settings: read-out: Activity
Procedure, shortened: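 Five-dose assay: five concentrations from 10-fold or ½-log serial dilutions. Cells are plated at 5,000–40,000 per well according to doubling time, grown 24 h, then exposed 48 h at 37 °C, 5% CO₂. Fixed with cold 50% TCA (final addition) for 60 min at 4 °C and stained with 0.4% SRB in 1% acetic acid. Bound dye is solubilized in 10 mM Tris base and read at 515 nm. GI₅₀ is where [(Ti−Tz)/(C−Tz)]×100 = 50, with a time-zero plate as Tz.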

[1] = Growth inhibition of human UO31 cells assessed as cell growth at 10^-4 M incubated for 48 hrs by sulforhodamine B assay; settings: UO-31, 48 h, read-out: Activity
[2] = Growth inhibition of human OVCAR8 cells incubated for 48 hrs by sulforhodamine B assay; settings: OVCAR-8, 48 h
Procedure, shortened: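 Cells were plated at 5,000–40,000 per well according to doubling time and preincubated 24 h at 37 °C in 5% CO2; time-zero plates were then TCA-fixed. Five concentrations (10-fold or ½-log dilutions, DMSO stock) were incubated 48 h. Cells were TCA-fixed, stained with 0.4% SRB and read at 515 nm. GI50 was taken where [(Ti−Tz)/(C−Tz)]×100 = 50.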

[3] = Growth inhibition of human Caki1 cells incubated for 48 hrs by sulforhodamine B assay; settings: CAKI-1, 48 h; for CC50: read-out: pLC50 (the source's name) (converted)
Procedure, shortened: (§1)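 Cells seeded at 5,000–40,000/well according to doubling time and preincubated 24 h at 37 °C, 5% CO2. Time-zero plates were TCA-fixed. DMSO concentrate was diluted in medium with 50 µg/ml gentamicin to give five concentrations (10-fold or ½ log steps), then exposed 48 h. Cells were TCA-fixed, stained with 0.4% SRB and read at 515 nm. Percent growth was taken against time-zero and control; GI50, TGI and LC50 derived.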

SK-MEL-2 = assay: Growth inhibition of human SK-MEL-2 cells assessed as cell growth at 10^-8 M incubated for 48 hrs by sulforhodamine B assay; settings: SK-MEL-2, 48 h, read-out: Activity
[4] = Growth inhibition of human OVCAR5 cells assessed as cell growth at 10^-8 M incubated for 48 hrs by sulforhodamine B assay; settings: OVCAR-5, 48 h, read-out: Activity
K562 = assay: Growth inhibition of human K562 cells assessed as cell growth at 10^-7 M incubated for 48 hrs by sulforhodamine B assay; settings: K562, 48 h, read-out: Activity
[5] = Growth inhibition of human DU145 cells assessed as cell growth at 10^-5 M incubated for 48 hrs by sulforhodamine B assay; settings: DU-145, 48 h, read-out: Activity; procedure, shortened: as §1
[6] = Growth inhibition of human LOXIMVI cells assessed as cell growth at 10 uM incubated for 48 hrs by sulforhodamine B assay; settings: LOX IMVI, read-out: Activity
[7] = Growth inhibition of human UACC257 cells assessed as cell growth at 10 uM incubated for 48 hrs by sulforhodamine B assay; settings: UACC-257, 48 h, read-out: Activity
[8] = Growth inhibition of human OVCAR4 cells assessed as cell growth at 10 uM incubated for 48 hrs by sulforhodamine B assay; settings: OVCAR-4, 48 h, read-out: Activity
[9] = Growth inhibition of human TK10 cells assessed as cell growth at 10 uM incubated for 48 hrs by sulforhodamine B assay; settings: TK-10, 48 h, read-out: Activity
[10] = Growth inhibition of human TK10 cells assessed as cell growth at 10^-7 M incubated for 48 hrs by sulforhodamine B assay; settings: TK-10, 48 h, read-out: Activity
MDA-MB-468 = assay: Growth inhibition of human MDA-MB-468 cells assessed as cell growth at 10^-7 M incubated for 48 hrs by sulforhodamine B assay; settings: MDA-MB-468, 48 h, read-out: Activity
[11] = Growth inhibition of human SW620 cells assessed as cell growth at 10^-6 M incubated for 48 hrs by sulforhodamine B assay; settings: SW-620, 48 h, read-out: Activity
NCI-H460 = assay: Growth inhibition of human NCI-H460 cells assessed as cell growth at 10^-8 M incubated for 48 hrs by sulforhodamine B assay; settings: NCI-H460, 48 h, read-out: Activity
HT-29 [12] = assay: Growth inhibition of human HT-29 cells assessed as cell growth at 10^-8 M incubated for 48 hrs by sulforhodamine B assay; settings: HT-29, 48 h, read-out: Activity
[13] = Growth inhibition of human DU145 cells assessed as cell growth at 10^-6 M incubated for 48 hrs by sulforhodamine B assay; settings: DU-145, 48 h, read-out: Activity; procedure, shortened: as §1
[14] = Growth inhibition of human Hs 578T cells assessed as cell growth at 10^-6 M incubated for 48 hrs by sulforhodamine B assay; settings: read-out: Activity
[15] = Growth inhibition of human RPMI8226 cells assessed as cell growth at 10^-5 M incubated for 48 hrs by sulforhodamine B assay; settings: RPMI-8226, 48 h, read-out: Activity
[16] = Growth inhibition of human HCT15 cells assessed as cell growth at 10^-5 M incubated for 48 hrs by sulforhodamine B assay; settings: HCT-15, 48 h, read-out: Activity; procedure, shortened: as §1
HT-29 [17] = assay: Growth inhibition of human HT-29 cells assessed as cell growth at 10^-5 M incubated for 48 hrs by sulforhodamine B assay; settings: HT-29, 48 h, read-out: Activity
[18] = Growth inhibition of human SF539 cells assessed as cell growth at 10^-5 M incubated for 48 hrs by sulforhodamine B assay; settings: SF-539, 48 h, read-out: Activity
Malme-3M = assay: Growth inhibition of human MALME-3M cells assessed as cell growth at 10^-5 M incubated for 48 hrs by sulforhodamine B assay; settings: read-out: Activity
M14 = assay: Growth inhibition of human M14 cells assessed as cell growth at 10^-5 M incubated for 48 hrs by sulforhodamine B assay; settings: M14, 48 h, read-out: Activity
NCI-H23 = assay: Growth inhibition of human NCI-H23 cells assessed as cell growth at 10 uM incubated for 48 hrs by sulforhodamine B assay; settings: NCI-H23, 48 h, read-out: Activity
[19] = Growth inhibition of human HCC2998 cells assessed as cell growth at 10 uM incubated for 48 hrs by sulforhodamine B assay; settings: HCC 2998, 48 h, read-out: Activity
Procedure, shortened: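 Primary screen at one dose (10 µM) across 60 human cancer cell lines. Readout was growth percent relative to untreated control and time-zero.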

[20] = Growth inhibition of human renal cancer cells incubated for 48 hrs by sulforhodamine B assay; settings: Cancer cell lines; for CC50: read-out: LC50 (the source's name)
[21] = read-out: LC50 (the source's name)
[22] = read-out: pLC50 (the source's name) (converted)

Compound | growth at 100 µM (ACHN) [%] | growth at 100 µM [1] [%] | GI50 ([2]; read-out: GI50) [µM] | CC50 [2, 21] [µM] | TGI ([2]; read-out: TGI) [µM] | GI50 ([2]; read-out: pGI50 (converted)) [µM] | CC50 [2, 22] [µM] | TGI ([2]; read-out: pTGI (converted)) [µM] | GI50 ([3]; read-out: GI50) [µM] | TGI ([3]; read-out: TGI) [µM] | GI50 ([3]; read-out: pGI50 (converted)) [µM] | TGI ([3]; read-out: pTGI (converted)) [µM] | growth at 0.01 µM (SK-MEL-2) [%] | growth at 0.01 µM [4] [%] | growth at 0.1 µM (K562) [%] | growth at 10 µM [5] [%] | growth at 10 µM [6] [%] | growth at 10 µM [7] [%] | growth at 10 µM [8] [%] | growth at 10 µM [9] [%] | other results
c1ccc(-c2nc(Nc3ccc(-c4nc5ccccc5[nH]4)cc3)nc(N3CCOCC3)n2)cc1 | -70 | -76 | 1.72 | 6.79 | 3.41 | 1.7 | 6.76 | 3.39 | 1.28 | 2.54 | 1.29 | 2.57 | 105 | 90 | 96 | -96 | -89 | -56.4 | -47.2 | -58.1 | LC50 [3]: 5.06 µM; CC50 [3]: 5.01 µM; growth at 0.1 µM [10]: 106%; growth at 0.1 µM (MDA-MB-468): 112%; growth at 1 µM [11]: 39%; growth at 0.01 µM (NCI-H460): 103%; growth at 0.01 µM (HT-29 [12]): 105%; growth at 1 µM [13]: 63%; growth at 1 µM [14]: 78%; growth at 10 µM [15]: -32%; growth at 10 µM [16]: -58%; growth at 10 µM (HT-29 [17]): -70%; growth at 10 µM [18]: -84%; growth at 10 µM (Malme-3M): -73%; growth at 10 µM (M14): -80%; growth at 10 µM (NCI-H23): -59%; growth at 10 µM [19]: -80.7%; GI50 [20]: 1.2 µM; TGI [20]: 2.72 µM; CC50 [20]: 6.27 µM
Fc1ccc(-c2nc(Nc3ccc(-c4nc5ccccc5[nH]4)cc3)nc(N3CCOCC3)n2)cc1 | 3 | -16 | 3.26 | > 100 | 10.8 | 3.24 | > 100 | 10.7 | 1.98 | 5.02 | 2 | 5.01 | 103 | 93 | 101 | 25 | -75.6 | -27.6 | 59.8 | 43.9 | LC50 [3]: > 100 µM; CC50 [3]: > 100 µM; growth at 0.1 µM [10]: 88%; growth at 0.1 µM (MDA-MB-468): 106%; growth at 1 µM [11]: 100%; growth at 0.01 µM (NCI-H460): 104%; growth at 0.01 µM (HT-29 [12]): 100%; growth at 1 µM [13]: 98%; growth at 1 µM [14]: 71%; growth at 10 µM [15]: -17%; growth at 10 µM [16]: -35%; growth at 10 µM (HT-29 [17]): -35%; growth at 10 µM [18]: -60%; growth at 10 µM (Malme-3M): -71%; growth at 10 µM (M14): -62%; growth at 10 µM (NCI-H23): 11.3%; growth at 10 µM [19]: -19.9%; GI50 [20]: 2.03 µM; TGI [20]: 7.36 µM; CC50 [20]: 7.83 µM
c1ccc2[nH]c(-c3ccc(Nc4nc(N5CCCCC5)nc(N5CCOCC5)n4)cc3)nc2c1 | 1 | -36 | 3.24 | > 100 | 14.3 | 3.24 | > 100 | 14.1 | 1.81 | 4.08 | 1.82 | 4.07 | 97 | 101 | 107 | 23 | -77.1 | -19.3 | 61.2 | 58.8 | growth at 0.1 µM [10]: 93%; growth at 0.1 µM (MDA-MB-468): 100%; growth at 1 µM [11]: 96%; growth at 0.01 µM (NCI-H460): 101%; growth at 0.01 µM (HT-29 [12]): 105%; growth at 1 µM [13]: 96%; growth at 1 µM [14]: 89%; growth at 10 µM [15]: -19%; growth at 10 µM [16]: -49%; growth at 10 µM (HT-29 [17]): -36%; growth at 10 µM [18]: -28%; growth at 10 µM (Malme-3M): -80%; growth at 10 µM (M14): -45%; growth at 10 µM (NCI-H23): 19.7%; growth at 10 µM [19]: -1.07%; GI50 [20]: 2.46 µM; TGI [20]: 11.8 µM; CC50 [20]: 8.29 µM
